Laboratory results: publication PMC3984342 (mAbs, 2013)
Where two headings read alike, the source gives them in different places.

Assays:
[1] = METH alone, no antibody; ref Riviere et al.[21]; cited from earlier work
[2] = Isothermal titration calorimetry; type: binding
Procedure, shortened: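 For isothermal titration calorimetry, 86 μM METH was titrated into 5 μM antibody at 307 rpm. Each run had 28 injections of 10 μL, spaced 200 s, at 37 °C in PBS pH 6.5. A one-site model gave N, ΔH, ΔS and the association constant (the reciprocal of KD). Activity was derived from N and molecular weights, with 2.07 μg METH/mg mAb taken as 100% active.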

[3] = Prediction of human elimination half-life from rat values; parameters: species or system humans; conditions: extrapolated from rat: human ClT about one-third of rat, similar Vdss
[4] = Modified radioimmunoassay; type: binding; conditions: modified RIA, [3H]-METH tracer, complete inhibition curve
[5] = GLP in vivo rat toxicology study
[6] = type: in vivo, Male, Sprague Dawley rats; conditions: rats, single antibody dose, throughout the study
Procedure, shortened: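 Body weights and general health observations were recorded for each rat throughout the 3-week study after the single IV antibody dose and 24-h SC challenge. Body weight and hematocrit are given as mean ± standard deviation.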

[7] = METH pharmacokinetics in rats after anti-METH mAb treatment; type: in vivo, Male, Sprague Dawley rats; conditions: rat
Procedure, shortened: (§1)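 Male Sprague Dawley rats (n = 12/group), housed individually, got a single IV antibody dose via tail vein over about 2 min. The dose was ultracentrifuged (~100,000 g, 1 h, 5 °C) and diluted in PBS (15 mM sodium phosphate, 150 mM NaCl). METH 1 mg/kg (in 0.9% NaCl) or saline was given SC 24 h later. Six tail-vein samples were drawn over 3 wk. Non-compartmental sparse-sampling analysis used mean concentration per time point: ClT = D/AUC, Vdss = D·AUMC/AUC², […].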

[8] = GLP human tissue cross-reactivity study; conditions: human tissues, results not shown
[9] = Ch-mAb7F9 pharmacokinetics in rats; type: in vivo, Male, Sprague Dawley rats; conditions: for ClT / Vdss / t1/2λz: rat
Procedure, shortened: as §1

[10] = Preliminary surface plasmon resonance study of on-off rates; type: binding; conditions: data not shown
[11] = ch-mAb7F9 15 mg/kg IV, saline challenge
[12] = ch-mAb7F9 15 mg/kg IV, with METH 1 mg/kg SC 24 h later
[13] = ch-mAb7F9 150 mg/kg IV, saline challenge
[14] = ch-mAb7F9 150 mg/kg IV, with METH 1 mg/kg SC 24 h later

## (+)-methamphetamine
[1]
  METH ClT: 181400 mL/day/kg
  METH Vdss: 9 L/kg
  METH t1/2λz: 1.1 h

B1: ch-mAb7F9: human-mouse chimeric anti-METH monoclonal antibody; mAb7F9 variable region joined to human IgG2κ constant domains (antibody, V domains shown)
VH: EIQLQQSGPELGKPGASVKVSCRASGFSFADYYIYWVKQSHGKSLELIGYIDPFNGGDTYNQIFKGKATLTVDKSSSTAFMYLNSLTSEDSAVYYCAAFRNPSFDFWGQGTTLTVSS
VL: QIVLIQSPPIMSASPGEKVTLTCSASSSVSSRYLYWYQQKPGSSPKLWIYGTSNLASGVPARFSGSGSGTSFSLTISSMEAEDAASYFCHQWSSFPFTFGSGTKLEIK
[2]; first GMP-compliant lot, converted from ITC stoichiometry
  average activity (capacity for binding METH per quantity of mAb): 1.96 μg METH bound per mg mAb
[2]; read-out: KD (ITC, average), ITC, 37 °C, PBS pH 6.5
  Kd: 49 nM
[3]
  predicted t1/2λz in humans: ≤ 3 wk
[4]
  Kd: 6.9 nM
[5]; GLP rat toxicology study, samples for 56 d, results not shown
  elimination half-life: 190 to 288 h
[5]; rat, single doses, GLP
  no-observed-adverse-effect level, NOAEL: 400 mg/kg
[6]
  health changes (eating behavior, body weight): no significant health changes
[7]; 150 mg/kg mAb dose
  decrease of METH clearance compared with mAb7F9: approximately 50%
[7]; METH 1 mg/kg SC 24 h after mAb 15 mg/kg IV
  METH ClT: 13800 mL/day/kg
[7]; METH 1 mg/kg SC 24 h after mAb 150 mg/kg IV
  METH ClT: 926 mL/day/kg
[7]; ch-mAb7F9 15 mg/kg
  decrease of METH Vdss compared with METH alone: ~ 5 fold
  increase in METH t1/2λz compared with METH alone: 2.1 fold
[7]; ch-mAb7F9 15 mg/kg (low dose)
  decrease of METH ClT compared with METH alone: 13 fold
[7]; ch-mAb7F9 150 mg/kg
  decrease of METH Vdss compared with METH alone: ~25 fold
  increase in METH t1/2λz compared with METH alone: 5.9 fold
[7]; ch-mAb7F9 150 mg/kg (high dose)
  decrease of METH ClT compared with METH alone: 196 fold
[8]
  tissue staining: the staining was cytoplasmic
[9]; [11]
  ClT: 6.9 mL/day/kg
  Vdss: 0.1084 L/kg
  t1/2λz: 262 h
[9]; [12]
  ClT: 6.1 mL/day/kg
  Vdss: 0.1151 L/kg
  t1/2λz: 314 h
[9]; [13]
  ClT: 6.5 mL/day/kg
  Vdss: 0.1083 L/kg
  t1/2λz: 276 h
[9]; [14]
  ClT: 7.6 mL/day/kg
  Vdss: 0.1082 L/kg
  t1/2λz: 235 h
[9]; rats, current studies, 15 and 150 mg/kg
  t1/2λz (range over groups): 240 to 312 h
[10]
  on-off rates of METH binding: both reactions are fast
